A selection: hits, their analogues and other compounds. The true share with any hit is near 2.3%.
Arrestin-AP2 inh – blocks beta-arrestin peptide binding to AP2 adaptin; FITC-arrestin peptide / GST-AP2 beads, flow cytometry; AP2 beta2 appendage carries R879A mutation; 340,000 tested, 0.31% active; inhibition, % at 10 µM; AID 504490;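 active means inhibition above a set limit, near 3 SD of compounds lacking own fluorescence, cut at about 54% in these data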
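System: GST-tagged AP2 beta2-adaptin appendage (R879A) on 4 µm glutathione beads / Reagent: FITC-arrestin peptide, 50 nM / Detection: HyperCyt-sampled flow cytometry, FL1 channel, ex 488/em 535 nm / Timing: 12 min plus 1 h, RT / Buffer or medium: PBS plus Tween 20 (0.05%) and BSA (0.1%)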
Rtt109 Vps75 – inhibitors of Candida albicans Rtt109/Vps75 histone acetyltransferase; Q5AAJ8; purified Rtt109/Vps75, ThioGlo CoA-SH fluorescence, 4 h; inhibition, % at 34.9 µM; 330,000 tested, 0.16% active; AID 540336;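 active means inhibition of at least 50% in every replicate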
Target sequence (Q5AAJ8 whole entry, looked up): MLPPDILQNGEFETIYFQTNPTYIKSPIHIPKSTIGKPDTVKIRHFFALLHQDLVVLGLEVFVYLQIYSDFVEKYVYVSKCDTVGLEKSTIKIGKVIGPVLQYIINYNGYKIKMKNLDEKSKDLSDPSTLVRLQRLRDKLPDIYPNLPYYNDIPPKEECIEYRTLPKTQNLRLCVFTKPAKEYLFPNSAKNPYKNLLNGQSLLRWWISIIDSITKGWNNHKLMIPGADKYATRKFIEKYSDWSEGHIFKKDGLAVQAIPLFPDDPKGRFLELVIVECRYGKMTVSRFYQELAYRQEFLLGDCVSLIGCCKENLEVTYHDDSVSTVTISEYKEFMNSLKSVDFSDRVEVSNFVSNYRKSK
PfHsp90 yeast 2 – growth inhibition of yeast expressing Plasmodium Hsp90. S. cerevisiae expressing PfHsp90, BacTiter-Glo ATP, 48 h; yeast lacking PDR1 and PDR3 efflux regulators. inhibition, % at 9.4 µM. 310,000 tested, 0.32% active;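 active means every replicate shows inhibition above about 80%, whatever the replicate mean, limit read from the data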
Env fusion inh – blocks HIV Env-driven cell-cell fusion; HeLa-JRFL Env/CEM21 cell fusion, luciferase; 360,000 tested, 1.1% active; inhibition, % at 12.3 µM;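 active means mean replicate inhibition score of at least 50 and every replicate individually at or above 50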
N-glyco inh – N-linked glycosylation inhibition | D54 ERlucT glycosylation luciferase reporter, 24 h; percent of 100 nM tunicamycin response | reporter increase, % at 12.5 µM | 360,000 tested, 0.23% active;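 active means mean luciferase reporter signal, scaled so untreated is 0 and the glycosylation-blocking control 100, at or above a set limit in every replicate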;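 further: luciferase carries N-glycosylation sites so blocking glycosylation raises the light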
PAX8 reporter – PAX8 transcriptional activity inhibition; RMG-I TPO-luciferase reporter, SteadyGlo, 24 h; inhibition, % at 12.6 µM; 360,000 tested, 1.2% active; AID 652154;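 active means mean replicate inhibition at least 60% with every replicate also reaching 60%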;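 further: luciferase light reporting Pax8 driven TPO promoter activity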
A number is an active result; . = inactive; ? = inconclusive; / = no result shown; ! = a repeat was not active; [ ] = another dose, or the depositor's remark.

SMILES	Arrestin-AP2 inh	Rtt109 Vps75	PfHsp90 yeast 2	Env fusion inh	N-glyco inh	PAX8 reporter
COc1ccc(S(=O)(=O)Nc2ccc3c(c2)C(=O)N([C@@H](C)CO)C[C@H](C)[C@@H](CN(C)Cc2ccc4c(c2)OCO4)O3)cc1	/	/	/	/	/	.
C[C@@H]1CN([C@H](C)CO)C(=O)c2cc(N(C)C)ccc2O[C@H]1CN(C)Cc1ccc(C(=O)Nc2ccccc2N)cc1	/	/	/	.	/	.
COc1cccc(S(=O)(=O)N2C[C@H](O)COC[C@H]3O[C@H](CC(=O)Nc4ccccc4)CC[C@@H]32)c1	/	/	/	.	/	.
CCOC(=O)c1ccc(N2C(=O)c3n[nH]c(C)c3C2c2ccc(OC)cc2)cc1 (centres undefined)	.	77	.	?	.	/
C[C@@H]1CN([C@@H](C)CO)C(=O)Cc2cc(NC(=O)Nc3ccccc3)ccc2O[C@H]1CN(C)S(=O)(=O)c1cccs1	/	/	/	.	/	.
Oc1ccc(CN2CCC(Cc3ccccc3)CC2)c2cccnc12	/	/	/	.	/	76
CN(Cc1nc2ccccc2c(=O)[nH]1)C(=O)c1ccc(S(=O)(=O)N(C)C)cc1	.	.	.	.	.	/
CCCCCc1ccc(OCCCC[n+]2ccc(C)cc2)c(CCCCC)c1	.	?	.	55	.	74
CN=c1scc(-c2ccc(F)cc2)n1/N=C/c1ccc(O)c(O)c1	.	.	.	.	.	66
CC(O)(CS(=O)(=O)Cc1cccc(C(F)(F)F)c1)C(=O)Nc1cccc(C(F)(F)F)c1 (centres undefined)	.	.	.	59	.	/
CO[C@@H]1CN(C)C(=O)c2cc(NC(=O)C3CCC3)ccc2OC[C@@H](C)N(C)C[C@@H]1C	/	/	/	.	/	.
C/C=C/c1ccc([C@@H]2[C@H](CO)N(Cc3ccccn3)[C@H]2CNC(C)=O)cc1	/	/	/	/	/	.
Cc1[nH]n(-c2ccccc2)c(=O)c1N=Nc1ccc(C(=O)O)cc1	.	.	.	.	.	.
COC(=O)C1=C(C)N(Cc2cccc(C(F)(F)F)c2)C(=NCc2cc(OC)c(OC)c(OC)c2)NC1c1ccccc1 (centres undefined)	/	/	/	.	/	.
COC(=O)c1ccc(-c2ccc(OC)c([C@H]3[C@H]4C=CC[C@@H](C)[C@@H]4C(=O)N3Cc3ccccc3)c2)cc1	.	.	.	64	.	.
COc1cc(Nc2ncc3c(n2)CCN(C(=O)Nc2ccc(C(C)C)cc2)C3)cc(OC)c1OC	/	/	/	?	.	65
CN1c2ccc(-c3ccccc3)cc2[C@@H]2[C@@H](CCN2C(=O)NC2CCCCC2)[C@@H]1CO	/	/	/	.	/	81
CCC(=O)Nc1ccc2c(c1)OC[C@@H](C)N(Cc1ccccn1)C[C@@H](C)[C@@H](OC)CN(C)C2=O	/	/	/	/	/	.
Cc1ccc(NC(=O)c2cc(S(=O)(=O)N(C)C)ccc2N2CCCC2)cc1F	.	.	.	.	90.2	.
Cc1ccc2c(c1)[C@H]1[C@H](CO2)[C@H](c2ccccc2)[C@]2(C)C(=O)N(CC3CCCO3)CC(=O)N12 (some centres undefined)	.	.	.	110	.	.
Cc1ccc(C(=O)N/C(=C\c2ccc(-c3ccc(Br)cc3)o2)C(=O)NCCCN(C)C)cc1	.	/	.	.	.	95
Cc1noc(C)c1S(=O)(=O)N(C)C[C@H]1Oc2ccc(NC(=O)Nc3ccc(C(F)(F)F)cc3)cc2CC(=O)N([C@H](C)CO)C[C@@H]1C	/	/	/	.	/	.
C[C@@H]1CN([C@H](C)CO)C(=O)c2cc(NS(=O)(=O)c3cccs3)ccc2O[C@@H](C)CCCCO[C@H]1CN(C)S(=O)(=O)c1ccc(Cl)cc1	/	/	/	/	/	.
COc1ccc(NC(=O)N(C)C[C@@H]2Oc3ccc(N(C)C)cc3C(=O)N([C@@H](C)CO)C[C@H]2C)cc1	/	/	/	.	/	.
Cn1c(=Nc2ccccc2)sc2ccccc21	.	.	.	/	.	/
SMILES	Arrestin-AP2 inh	Rtt109 Vps75	PfHsp90 yeast 2	Env fusion inh	N-glyco inh	PAX8 reporter
Cc1ccc(S(=O)(=O)Nc2ccc3c(c2)CC(=O)N([C@@H](C)CO)C[C@@H](C)[C@H](CN(C)Cc2ccc(Oc4ccccc4)cc2)O3)cc1	/	/	/	73[16.7 µM]	/	.
C[C@H](CO)N1C[C@H](C)[C@@H](CN(C)C)Oc2ccc(NC(=O)c3ccncc3)cc2C1=O	/	/	/	/	/	.
O=C(C[C@@H]1CC[C@@H]2[C@H](COC[C@H](O)CN2S(=O)(=O)c2ccccc2Cl)O1)N1CCC(Cc2ccccc2)CC1	/	/	/	/	/	78
CCC1=Nc2cc(C(=O)NCc3ccco3)ccc2Sc2ccc(C)cc21	.	.	.	.	.	83.8
c1ccc(CN2c3ccccc3-c3nc4ccccc4n3C2c2ccccn2)cc1 (centres undefined)	.	.	.	.	.	.
Cc1ccc(S(=O)(=O)N[C@H]2CC[C@@H](CCn3cc(C4CCCCC4)nn3)O[C@@H]2CO)cc1	/	/	/	.	/	.
C[C@@H]1CN([C@@H](C)CO)C(=O)c2cc(C3=CCCC3)cnc2O[C@@H]1CN(C)Cc1ccc(C(=O)O)cc1	/	/	/	60[16.7 µM]	/	.
NC(=O)[C@@H]1[C@H]2C(=O)O[C@H](c3ccccc3)[C@H](c3ccccc3)N2[C@H](c2ccc(OCCO)cc2)[C@@]12C(=O)Nc1ccccc12	/	/	/	.	/	/
C[C@@H]1CN([C@H](C)CO)C(=O)c2cccc(NC(=O)c3ccncc3)c2O[C@H]1CN(C)Cc1ccc(Cl)c(Cl)c1	/	/	/	75[16.7 µM]	/	61
COc1ccccc1S(=O)(=O)N[C@@H]1CC[C@@H](CCn2cc(C3CC3)nn2)O[C@H]1CO	/	/	/	.	/	.
CSc1ccccc1NC(=O)c1cc(S(=O)(=O)N(C)C)ccc1N1CCCC1	.	.	.	.	.	.
C[C@@H]1CCCCO[C@@H](CN(C)S(=O)(=O)c2ccccc2)[C@H](C)CN([C@@H](C)CO)C(=O)c2cc(NC(=O)Nc3ccc(C(F)(F)F)cc3)ccc2O1	/	/	/	.	/	75
O=C(NCCNC(=O)c1cc(OCC(F)(F)F)ccc1OCC(F)(F)F)Nc1cccc(C(F)(F)F)c1	.	.	/	84	.	/
C[C@@H]1CCCCO[C@H](CN(C)S(=O)(=O)c2ccc(F)cc2)[C@@H](C)CN([C@H](C)CO)C(=O)c2cc(NC(=O)Nc3ccc(C(F)(F)F)cc3)ccc2O1	/	/	/	?	.	74!
C[C@H]1CCCCO[C@H](CN(C)Cc2ccccc2)[C@@H](C)CN([C@@H](C)CO)C(=O)c2cc(NS(=O)(=O)c3cccs3)ccc2O1	/	/	/	.	/	.
O=C(C1CCC1)N1CC(=O)N2[C@@H](CO)[C@H](c3ccc(C#Cc4cccc(F)c4)cc3)[C@@H]2C1	/	/	/	/	/	.
O=C(NNC(=O)c1ccccc1[N+](=O)[O-])c1ccc(NC(=O)c2ccccc2)cc1	.	.	.	.	.	.
CCC12CN(S(=O)(=O)c3ccc(C)cc3)CC(CC)(CN(S(=O)(=O)c3ccc(C)cc3)C1)C2=O	.	.	/	109	.	/
CCOC(=O)c1c(C)[nH]c(C2=NNC(=NC3CC3)SC2)c1C	.	71	.	/	.	/

Source: PubChem BioAssay (several laboratories)
